From ChEMBL document CHEMBL1154369, “Betulin-derived compounds as inhibitors of alphavirus replication” (J Nat Prod, 2009)

Columns and labels:
[1] = Cytotoxicity against human HuH7 cells assessed as cell viability at 50 uM after 24 hrs
Semliki Forest virus [2] = experiment: Antiviral activity against SFV infected in BHK cells assessed as surviving virus fraction at 50 uM after 14 hrs by luciferase reporter gene assay; assay type: functional; parameters: scale not given here
Semliki Forest virus [3] = experiment: Antiviral activity against SFV infected in BHK cells after 14 hrs by luciferase reporter gene assay; assay type: functional, organism-based
Method in brief: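 SFV-Rluc reporter virus from infectious cDNA clone; BHK-21 cells infected at low multiplicity (0.001 PFU/cell) and incubated 14 h, spanning over 2 infectious cycles. Serial dilutions of each derivative tested. Luciferase read-out as surviving virus fraction. IC50 from a sigmoidal dose-response fit; means ± SD, n = 6. 3′-Amino-3′-deoxyadenosine (20 µM) served as screen positive control.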

[4] = Cytotoxicity against human HuH7 cells assessed as cell viability at 500 uM after 24 hrs; assay type: cell-based, Huh-7; settings: read-out: Activity
Method in brief: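 Huh-7 human hepatocellular carcinoma cells exposed 24 h to derivative at 500 µM in an extended cytotoxicity analysis. Viability measured as intracellular ATP content and reported as surviving fraction.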

Row | SMILES | viability at 24 h, 50 µM [1] [%] | Activity (Semliki Forest virus [2]) [%] | IC50 (Semliki Forest virus [3]; read-out: IC50) [µM] | IC50 (Semliki Forest virus [3]; read-out: pIC50 (converted)) [µM] | viability at 24 h, 500 µM [4] [%]
1 | C=C(C)[C@@H]1CC[C@]2(/C=N/O)CC[C@]3(C)[C@H](CC[C@@H]4[C@@]5(C)CC[C@H](O)C(C)(C)[C@@H]5CC[C@]43C)[C@@H]12 | 82 | 55 |  |  | 
2 | CC(=O)OC[C@]12CC[C@]3(C(C)C)C1=C1[C@H](C[C@@H]4[C@@]5(C)CC[C@H](OC(C)=O)C(C)(C)[C@@H]5CC[C@@]4(C)[C@]1(C)CC2)n1c(=O)n(-c2ccc4c(c2)CCC4)c(=O)n13 | 93 | 81 |  |  | 
3 | C=C(C)[C@@H]1CC[C@]2(COC(=O)c3cccnc3)CC[C@]3(C)[C@H](CC[C@@H]4[C@@]5(C)CC[C@H](O)C(C)(C)[C@@H]5CC[C@]43C)[C@@H]12 | 94 | 43 |  |  | 
4 | CC(C)[C@@]12CC[C@]3(COC(=O)C4CCCCC4)CC[C@]4(C)C(=C31)[C@H](C[C@@H]1[C@@]3(C)CC[C@H](OC(=O)C5CCCCC5)C(C)(C)[C@@H]3CC[C@]14C)n1c(=O)n(C(C)(C)C)c(=O)n12 | 83 | 40 |  |  | 
5 | C=C(C)[C@@H]1CC[C@]2(C(=O)OC)CC[C@]3(C)[C@H](CC[C@@H]4[C@@]5(C)CCC(=O)C(C)(C)[C@@H]5CC[C@]43C)[C@@H]12 [METHYL BETULONATE] | 83 | 71 |  |  | 
6 | C=C(C)[C@@H]1CC[C@]2(CO)CC[C@]3(C)[C@H](CC[C@@H]4[C@@]5(C)CC[C@H](OC(C)=O)C(C)(C)[C@@H]5CC[C@]43C)[C@@H]12 | 86 | 3 | 24.2 | 24 | > 80
7 | COc1cccc(-n2c(=O)n3n(c2=O)[C@]2(C(C)C)CC[C@]4(COC(C)=O)CC[C@]5(C)C(=C42)[C@@H]3C[C@@H]2[C@@]3(C)CC[C@H](OC(C)=O)C(C)(C)[C@@H]3CC[C@]25C)c1 | 93 | 121 |  |  | 
8 | CC(C)[C@@]12CC[C@]3(COC(=O)C4CCCCC4)CC[C@]4(C)C(=C31)[C@H](C[C@@H]1[C@@]3(C)CC[C@H](OC(=O)C5CCCCC5)C(C)(C)[C@@H]3CC[C@]14C)n1c(=O)n(C)c(=O)n12 | 97 | 44 |  |  | 
9 | CC(C)[C@@]12CC[C@]3(CO)CC[C@]4(C)C(=C31)[C@H](C[C@@H]1[C@@]3(C)CC[C@H](O)C(C)(C)[C@@H]3CC[C@]14C)n1c(=O)n(-c3ccccc3)c(=O)n12 | 85 | 73 |  |  | 
10 | C=C(C)[C@@H]1CC[C@]2(CO)CC[C@]3(C)[C@H](CC[C@@H]4[C@@]5(C)CC[C@H](O)C(C)(C)[C@@H]5CC[C@]43C)[C@@H]12 [BETULIN] | 83 | 7 | 45.5 | 45.7 | > 80
11 | C=C(C)[C@@H]1CC[C@]2(COC(=O)C3C(C=C(C)C)C3(C)C)CC[C@]3(C)[C@H](CC[C@@H]4[C@@]5(C)CC[C@H](O)C(C)(C)[C@@H]5CC[C@]43C)[C@@H]12 (some centres undefined) | 90 | 95 |  |  | 
12 | CCC(=O)OC[C@]12CC[C@]3(C(C)C)C1=C1[C@H](C[C@@H]4[C@@]5(C)CC[C@H](OC(=O)CC)C(C)(C)[C@@H]5CC[C@@]4(C)[C@]1(C)CC2)n1c(=O)n(C)c(=O)n13 | 75 | 21 |  |  | 
13 | C=C(C)[C@@H]1CC[C@]2(C=O)CC[C@]3(C)[C@H](CC[C@@H]4[C@@]5(C)CC[C@H](O)C(C)(C)[C@@H]5CC[C@]43C)[C@@H]12 [BETULINALDEHYDE] | 0 | 1 |  |  | 
14 | C=C(C)[C@@H]1CC[C@]2(C#N)CC[C@]3(C)[C@H](CC[C@@H]4[C@@]5(C)CC[C@H](OC(C)=O)C(C)(C)[C@@H]5CC[C@]43C)[C@@H]12 | 69 | 60 |  |  | 
15 | C=C(C)[C@@H]1CC[C@]2(COC(=O)/C=C/c3ccccc3)CC[C@]3(C)[C@H](CC[C@@H]4[C@@]5(C)CC[C@H](O)C(C)(C)[C@@H]5CC[C@]43C)[C@@H]12 | 96 | 111 |  |  | 
16 | C=C(C)[C@@H]1CC[C@]2(COC(C)=O)CC[C@]3(C)[C@H](CC[C@@H]4[C@@]5(C)CC[C@H](OC(C)=O)C(C)(C)[C@@H]5CC[C@]43C)[C@@H]12 [BETULIN DIACETATE] | 97 | 21 | 9.1 | 9.12 | 
17 | CCn1c(=O)n2n(c1=O)[C@]1(C(C)C)CC[C@]3(COC(C)=O)CC[C@]4(C)C(=C31)[C@@H]2C[C@@H]1[C@@]2(C)CC[C@H](OC(C)=O)C(C)(C)[C@@H]2CC[C@]14C | 40 | 24 |  |  | 

Row | SMILES | viability at 24 h, 50 µM [1] [%] | Activity (Semliki Forest virus [2]) [%] | IC50 (Semliki Forest virus [3]; read-out: IC50) [µM] | IC50 (Semliki Forest virus [3]; read-out: pIC50 (converted)) [µM] | viability at 24 h, 500 µM [4] [%]
18 | C=C(C)[C@@H]1CC[C@]2(COC(C)=O)CC[C@]3(C)[C@H](CC[C@@H]4[C@@]5(C)CC=CC(C)(C)[C@@H]5CC[C@]43C)[C@@H]12 | 95 | 98 |  |  | 
19 | CC(=O)OC[C@]12CC[C@]3(C(C)C)C1=C1[C@H](C[C@@H]4[C@@]5(C)CC[C@H](OC(C)=O)C(C)(C)[C@@H]5CC[C@@]4(C)[C@]1(C)CC2)n1c(=O)n(-c2ccc(F)cc2)c(=O)n13 | 95 | 64 |  |  | 
20 | C=C(C)[C@@H]1CC[C@]2(CO)CC[C@]3(C)[C@H](CC[C@@H]4[C@@]5(C)CC=CC(C)(C)[C@@H]5CC[C@]43C)[C@@H]12 | 85 | 121 |  |  | 
21 | C=C(C)[C@@H]1CC[C@]2(C#N)CC[C@]3(C)[C@H](CC[C@@H]4[C@@]5(C)CC/C(=N\OC(C)=O)C(C)(C)[C@@H]5CC[C@]43C)[C@@H]12 | 85 | 73 |  |  | 
22 | CCCC(=O)OC[C@]12CC[C@]3(C(C)C)C1=C1[C@H](C[C@@H]4[C@@]5(C)CC[C@H](OC(=O)CCC)C(C)(C)[C@@H]5CC[C@@]4(C)[C@]1(C)CC2)n1c(=O)n(C)c(=O)n13 | 93 | 18 | 30.1 | 30.2 | 
23 | C=C(C)[C@@H]1CC[C@]2(COC(=O)c3ccccc3NC(C)=O)CC[C@]3(C)[C@H](CC[C@@H]4[C@@]5(C)CC[C@H](O)C(C)(C)[C@@H]5CC[C@]43C)[C@@H]12 | 94 | 82 |  |  | 
24 | CC(C)[C@@]12CC[C@]3(COC(=O)c4ccccc4)CC[C@]4(C)C(=C31)[C@H](C[C@@H]1[C@@]3(C)CC[C@H](OC(=O)c5ccccc5)C(C)(C)[C@@H]3CC[C@]14C)n1c(=O)n(-c3ccccc3)c(=O)n12 | 88 | 50 |  |  | 
25 | CC(C)C(=O)OC[C@]12CC[C@]3(C(C)C)C1=C1[C@H](C[C@@H]4[C@@]5(C)CC[C@H](OC(=O)C(C)C)C(C)(C)[C@@H]5CC[C@@]4(C)[C@]1(C)CC2)n1c(=O)n(C)c(=O)n13 | 106 | 24 |  |  | > 80
26 | C=C(C)[C@@H]1CC[C@]2(C(=O)Oc3ccc(C=O)cc3OC)CC[C@]3(C)[C@H](CC[C@@H]4[C@@]5(C)CCC(=O)C(C)(C)C5CC[C@]43C)[C@@H]12 (some centres undefined) [VANILLINYL BETULONATE] | 89 | 43 |  |  | 
27 | C=C(C)[C@@H]1CC[C@]2(/C=N/O)CC[C@]3(C)[C@H](CC[C@@H]4[C@@]5(C)CC/C(=N\O)C(C)(C)[C@@H]5CC[C@]43C)[C@@H]12 [BETULIN-3,28-DIOXIME] | 80 | 121 |  |  | 
28 | C=C(C)[C@@H]1CC[C@]2(C(=O)N[C@@H](CC(=O)OC)C(=O)OC)CC[C@]3(C)[C@H](CC[C@@H]4[C@@]5(C)CCC(=O)C(C)(C)[C@@H]5CC[C@]43C)[C@@H]12 | 30 | 40 |  |  | 
29 | C=C(C)[C@@H]1CC[C@]2(COC(=O)COc3cc(C(C)C)ccc3C)CC[C@]3(C)[C@H](CC[C@@H]4[C@@]5(C)CC[C@H](O)C(C)(C)[C@@H]5CC[C@]43C)[C@@H]12 | 103 | 80 |  |  | 
30 | C=C(C)[C@@H]1CC[C@]2(COS(C)(=O)=O)CC[C@]3(C)[C@H](CC[C@@H]4[C@@]5(C)CC[C@H](OC(C)=O)C(C)(C)[C@@H]5CC[C@]43C)[C@@H]12 | 99 | 46 |  |  | 
31 | C=C(C)[C@@H]1CC[C@]2(C(=O)OC)CC[C@]3(C)[C@H](CC[C@@H]4[C@@]5(C)CC[C@H](O)C(C)(C)[C@@H]5CC[C@]43C)[C@@H]12 [METHYL BETULINATE] | 1 | 68 |  |  | 
32 | C=C(C)[C@@H]1CC[C@]2(COC(=O)CCC(C)=O)CC[C@]3(C)[C@H](CC[C@@H]4[C@@]5(C)CC[C@H](OC(=O)CCC(C)=O)C(C)(C)[C@@H]5CC[C@]43C)[C@@H]12 | 109 | 74 |  |  | 
33 | CC(C)[C@@]12CC[C@]3(COC(=O)c4ccccc4)CC[C@]4(C)C(=C31)[C@H](C[C@@H]1[C@@]3(C)CC[C@H](OC(=O)c5ccccc5)C(C)(C)[C@@H]3CC[C@]14C)n1c(=O)n(C)c(=O)n12 | 108 | 22 |  |  | 
34 | C=C(C)[C@@H]1CC[C@]2(COC(=O)CBr)CC[C@]3(C)[C@H](CC[C@@H]4[C@@]5(C)CC[C@H](O)C(C)(C)[C@@H]5CC[C@]43C)[C@@H]12 | 11 | 125 |  |  | 
